A short description of series [1]: Compound was tested for diuretic activity in sodium content of the 3-h sample was measured by flame photometry. The format is ADME, Urine. Details: unit not given beside the values. An outline of the steps: (§1)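 Rats, four per group (eight in one case), given oral 50 mL/kg 0.2% NaCl load together with test agent by mouth; placed in metabolism cages, urine collected 3 h. Urine volume expressed as % of load; total Na+ and K+ (mequiv × 100) in the 3-h sample by flame photometry. Vehicle controls run alongside; significance p < 0.05, p < 0.01.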

The species entered for series [2] is Rattus norvegicus. Nature of the series: Compound was tested for diuretic activity in sodium content of the 3-h sample was measured by flame photometry in rat. The format is ADME, organism-based, Urine. Also on record: unit not given beside the values. Conditions: in vivo. The essentials:
as §1

The species entered for series [3] is Rattus norvegicus. The series can be described thus: Compound was tested for diuretic activity in potassium content of the 3-h sample was measured by flame photometry in rat. It is filed as ADME, organism-based, Urine. Conditions: in vivo. The essentials: (§2)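 Rats, four per dose group, given oral 0.2% NaCl load (50 mL/kg) together with test agent orally; placed in metabolism cages, urine collected 3 h. Na+ and K+ content of the 3-h sample by flame photometry; output as % of load and total mequiv × 100, compared against concurrent controls.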

Series [4] deals with Rattus norvegicus. Nature of the series: Compound was tested for diuretic activity against peroral dose of 100 mg/kg in rat. Conditions: in vivo, po. The format is ADME, organism-based, Urine. Details: dose 100 mg/kg, route oral. The essentials: as §1
Series [5] relates to Rattus norvegicus. Nature of the series: Compound was tested for diuretic activity against peroral dose of 10 mg/kg in rat. The format is ADME, organism-based, Urine. Details: dose 10 mg/kg, route oral. The note with it: in vivo, po. The essentials: as §2
For series [6], the system named is Rattus norvegicus. The series can be described thus: Compound was tested for diuretic activity against peroral dose of 25 mg/kg in rat. Details: dose 25 mg/kg, route oral. It is filed as ADME, organism-based, Urine. The note with it: in vivo, po. An outline of the steps: as §1
Series [7] concerns Rattus norvegicus. The series can be described thus: Compound was tested for diuretic activity against peroral dose of 50 mg/kg in rat. It is filed as ADME, organism-based, Urine. Also on record: dose 50 mg/kg, route oral. Conditions: in vivo, po. The essentials: as §1
In series [8] the test system is Rattus norvegicus. Nature of the series: Compound was tested for diuretic activity against peroral dose of 5 mg/kg in rat. It is filed as ADME, organism-based, Urine. Details: dose 5 mg/kg, route oral. Conditions: in vivo, po. An outline of the steps:
as §1

Series [9] deals with Canis familiaris. The series can be described thus: Compound was tested for diuretic activity in urine volume in dogs at a dose of 5 mg/kg. It is filed as ADME, organism-based, Canis lupus familiaris. Also on record: dose 5 mg/kg. Conditions: dog, in vivo. An outline of the steps:
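Six normotensive trained dogs (10.2-17.9 kg), each given a placebo control test before each run. Oral dosing, then 100 mL normal saline injected subcutaneously. Bladder emptied by catheter at onset and 2, 4, 6 h after dosing; dogs in metabolism cages. Total urine volume recorded; Na+ and K+ of an aliquot by flame photometry.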

The nature of series [10]: Compound was tested for diuretic activity in potassium content of the 3-h sample was measured by flame photometry. The format is ADME, Urine. The essentials:
as §1

For series [11], the species on record is Canis familiaris. The series can be described thus: Compound was tested for diuretic activity in urine volume in dog. It is filed as ADME, organism-based, Canis lupus familiaris. Conditions: in vivo. An outline of the steps:
(§3)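 Six normotensive trained dogs (10.2-17.9 kg; five for 10 mg/kg runs), oral dosing at 5 or 10 mg/kg, each preceded by placebo control test. Normal saline 100 mL given subcutaneously right after dosing. Bladder emptied by catheter at onset and 2, 4, 6 h; kept in metabolism cages; total urine volume recorded, Na+ and K+ of aliquot by flame photometry.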

The species named for series [12] is Canis familiaris. Nature of the series: Compound was tested for diuretic activity urine volume in dog. The format is ADME, organism-based, Canis lupus familiaris. Conditions: in vivo. The essentials:
as §3

Values joined by “and” are separate entries in the source; they are usually repeats but may differ in a detail not shown here. Equal values may be shown once.

On to `Nc1noc(-c2nc(Cl)c(N)nc2N)n1`, for which the Diuretic activity was 23.5 and 21.2 and 40 in [1]; 24.7 and 33.8 and 42.7 and 41.6 in the series filed under Rattus norvegicus [2]; 1.1 and 2 and 1.8 and 1.9 and 2.1 in the series filed under Rattus norvegicus [3]. Further, the Load with Rattus norvegicus [4] is 100.4%; in the series with Rattus norvegicus [5], 88.8% and 96.9%; in the series on Rattus norvegicus [6], 93.3%; with Rattus norvegicus [7], 103% and 83.9%; in the series with Rattus norvegicus [8], 81.1%; in the series with Canis familiaris [9] it was 91% and 76.8%.
Take `Cl.N=C(N)NC(=O)c1nc(Cl)c(N)nc1N.O.O` [AMILORIDE HYDROCHLORIDE]: the Diuretic activity in series [1] is 33.6 and 24.9 and 27.9 and 32.9; in the series listed under Rattus norvegicus [2], 38 [middle of 4 runs]; in [10], 1.1 and 1.4 and 1.7; in the series filed under Rattus norvegicus [3] it was 1.5 and 1.7 and 1.6 and 1.1. Further, the Load is 59.7% with Rattus norvegicus [4]; 96.8% in the series with Rattus norvegicus [5]; 82.1% with Rattus norvegicus [6]; 64.9% and 76.2% in the series with Rattus norvegicus [7]; 94% with Rattus norvegicus [8]. The urine vol is given as 91.2% in the series listed under Canis familiaris [11] and 88.2% in the series filed under Canis familiaris [12].
